Data from ChEMBL document CHEMBL1629614, “Inhibition of methionyl-tRNA synthetase by REP8839 and effects of resistance mutations on enzyme activity” (Antimicrob Agents Chemother, 2009).
Substitutions are numbered along the chain they refer to. Numbers in names are those of the source.

Tests used:
[1] = compound: C=C(F)c1sc(CNCCCNc2cc(=O)c3ccccc3[nH]2)c(C)c1Br; experiment: Activity of Haemophilus influenzae MetRS by ATP:PPi exchange assay in presence of methionine
[2] = compound: C=C(F)c1sc(CNCCCNc2cc(=O)c3ccccc3[nH]2)c(C)c1Br; experiment: Activity of Haemophilus influenzae MetRS by ATP:PPi exchange assay in presence of ATP
[3] = compound: C=C(F)c1sc(CNCCCNc2cc(=O)c3ccccc3[nH]2)c(C)c1Br; experiment: Activity of Thermus thermophilus HB8 MetRS by ATP:PPi exchange assay in presence of ATP
[4] = compound: C=C(F)c1sc(CNCCCNc2cc(=O)c3ccccc3[nH]2)c(C)c1Br; experiment: Activity of Thermus thermophilus HB8 MetRS by ATP:PPi exchange assay in presence of methionine
[5] = compound: C=C(F)c1sc(CNCCCNc2cc(=O)c3ccccc3[nH]2)c(C)c1Br; experiment: Activity of streptococcus aureus MetRS L213W mutant by scintillation proximity assay in presence of tRNA; conditions: Staphylococcus aureus
[6] = compound: C=C(F)c1sc(CNCCCNc2cc(=O)c3ccccc3[nH]2)c(C)c1Br; experiment: Ratio of Kcat to Km for Staphylococcus aureus MetRS L213W mutant in presence of ATP
Summary of the method: (§1)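 Purified recombinant S. aureus MetRS (30 nM) was assayed by ATP:PPi exchange at 30°C in Tris pH 8.0 with Mg acetate, KCl and DTT. [32P]PPi was matched to ATP, and ATP or methionine was varied. Time points from 1 to 10 min were quenched with EDTA, separated by PEI-cellulose TLC and read by phosphorimager. Initial rates were fitted to Michaelis-Menten.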

[7] = compound: C=C(F)c1sc(CNCCCNc2cc(=O)c3ccccc3[nH]2)c(C)c1Br; experiment: Activity of Staphylococcus aureus MetRS L213W mutant by ATP:PPi exchange assay in presence of methionine
Summary of the method: (§2)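 Purified S. aureus MetRS (wild type or mutant; E. coli-expressed, ammonium sulfate cut, anion exchange) at 30 nM. ATP:PPi exchange at 30°C in 100 mM Tris-HCl pH 8.0, 5–10 mM Mg acetate, 80 mM KCl, 2.5 mM DTT, [32P]PPi plus cold PPi equal to ATP. Quenched with EDTA over 1–10 min, PEI-cellulose TLC, phosphorimager. Initial velocities versus varied ATP or methionine fit to Michaelis-Menten.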

[8] = compound: C=C(F)c1sc(CNCCCNc2cc(=O)c3ccccc3[nH]2)c(C)c1Br; experiment: Ratio of Kcat to Km for Staphylococcus aureus MetRS L213W mutant in presence of methionine; summary of the method: as §1
[9] = compound: C=C(F)c1sc(CNCCCNc2cc(=O)c3ccccc3[nH]2)c(C)c1Br; experiment: Ratio of Kcat to Km for Staphylococcus aureus MetRS L213W mutant in presence of tRNA
Summary of the method: (§3)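 Purified recombinant S. aureus MetRS was assayed by tRNA aminoacylation at 30°C for 1 to 7.5 min to obtain initial rates. Buffer was Tris pH 8.0 with Mg acetate, 2.5 mM ATP, KCl, DTT, BSA, [3H]methionine and crude E. coli tRNA. Reactions were EDTA-stopped, and charged tRNA was read by scintillation proximity with polylysine beads at pH 2.0.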

[10] = compound: C=C(F)c1sc(CNCCCNc2cc(=O)c3ccccc3[nH]2)c(C)c1Br; experiment: Activity of Staphylococcus aureus MetRS L213W mutant by ATP:PPi exchange assay in presence of ATP; summary of the method: as §2
[11] = compound: C=C(F)c1sc(CNCCCNc2cc(=O)c3ccccc3[nH]2)c(C)c1Br; experiment: Activity of streptococcus aureus MetRS A247E mutant by scintillation proximity assay in presence of tRNA; conditions: Staphylococcus aureus
[12] = compound: C=C(F)c1sc(CNCCCNc2cc(=O)c3ccccc3[nH]2)c(C)c1Br; experiment: Ratio of Kcat to Km for Staphylococcus aureus MetRS A247E mutant in presence of methionine; summary of the method: as §1
[13] = compound: C=C(F)c1sc(CNCCCNc2cc(=O)c3ccccc3[nH]2)c(C)c1Br; experiment: Activity of Staphylococcus aureus MetRS A247E mutant by ATP:PPi exchange assay in presence of methionine; summary of the method: as §2
[14] = compound: C=C(F)c1sc(CNCCCNc2cc(=O)c3ccccc3[nH]2)c(C)c1Br; experiment: Ratio of Kcat to Km for Staphylococcus aureus MetRS A247E mutant in presence of ATP; summary of the method: as §1
[15] = compound: C=C(F)c1sc(CNCCCNc2cc(=O)c3ccccc3[nH]2)c(C)c1Br; experiment: Ratio of Kcat to Km for Staphylococcus aureus MetRS A247E mutant in presence of tRNA; summary of the method: as §3
[16] = compound: C=C(F)c1sc(CNCCCNc2cc(=O)c3ccccc3[nH]2)c(C)c1Br; experiment: Activity of Staphylococcus aureus MetRS A247E mutant by ATP:PPi exchange assay in presence of ATP; summary of the method: as §2

B1: Methionine--tRNA ligase (Haemophilus influenzae (strain ATCC 51907 / DSM 11121 / KW20 / Rd)), P43828 (protein)
chain: MTTQPRKILVTCALPYANGAIHLGHMLEHIQADIWVRFQRMRGNKIHFVCADDAHGTPIMLNADKLGITPEELIAKAKADHIRDFAGFNISFDNYHSTHSEENKQLTAEIYNKLKANGFIKSKVISQLFDPEKNMFLPDRFVKGTCPKCKAEDQYGDNCEVCASTYSPMDLINPRSAVSGTTPIVKESEHFFFDLPAFEGMLKEWTRSGSLQSEIANKMQEWFESDLQQWDISRDAPYFGFEIPGAKDKFFYVWLDAPIGYMASFKNLCNREGIDFNEFWAEGSDAELYHFIGKDIVYFHSLFWPAMLEGSGYRKPTNVFAHGYVTVDGAKMSKSRGTFIQASTYLNHIDPECLRYYYAAKLNDRIEDLDFNLEDFVQRVNTDIVNKLVNLASRNAGFIAKRFEGKLADKLEDKSLFAEFTAQAEQIAAYYESREYNKTIREIMALTDKANKYIDEKAPWVIAKEEGKEAELQAVCSMGIELFRVLMSYLKPVLPKLAERAETFLQAELRWDNIHQPLLGHTLAPFKALFSRLEKKQIDAVVEETKALFAAANKAAEKTEAKPTALSAVEPIAETITIDDFAKLDMRVAKVLKCEAVPESNKLLRFELDLGDHTRQVFSGIKAAYNKPEELEGRFVIMVANLAPRKMKFGVSEGMILSAGTGGSDLFLLSADSGVTAGMQVK
B1 gave a Km [1] of 250 µM and a Km [2] of 1200 µM.

B2: Methionine--tRNA ligase (Thermus thermophilus (strain HB8 / ATCC 27634 / DSM 579)), P23395 (protein)
chain: MEKVFYVTTPIYYVNAEPHLGHAYTTVVADFLARWHRLDGYRTFFLTGTDEHGETVYRAAQAAGEDPKAFVDRVSGRFKRAWDLLGIAYDDFIRTTEERHKKVVQLVLKKVYEAGDIYYGEYEGLYCVSCERFYTEKELVEGLCPIHGRPVERRKEGNYFFRMEKYRPWLQEYIQENPDLIRPEGYRNEVLAMLAEPIGDLSISRPKSRVPWGIPLPWDENHVTYVWFDALLNYVSALDYPEGEAYRTFWPHAWHLIGKDILKPHAVFWPTMLKAAGIPMYRHLNVGGFLLGPDGRKMSKTLGNVVDPFALLEKYGRDALRYYLLREIPYGQDTPVSEEALRTRYEADLADDLGNLVQRTRAMLFRFAEGRIPEPVAGEELAEGTGLAGRLRPLVRELKFHVALEEAMAYVKALNRYINEKKPWELFKKEPEEARAVLYRVVEGLRIASILLTPAMPDKMAELRRALGLKEEVRLEEAERWGLAEPRPIPEEAPVLFPKKEAKVEAKPKEEAWIGIEDFAKVELRVAEVLAAEKHPNADRLLVLRLSLGNEERTVVSGIAKWYRPEELVGKKVVLVANLKPAKLRGIESQGMILAAQEGEALALVTVEGEVPPGAVVK
Work on B2 yielded a Km [3] of 180 µM and a Km [4] of 18 µM.

B3: Methionine--tRNA ligase (Staphylococcus aureus subsp. aureus MW2), Q8NY00 L213W (protein)
chain: MAKETFYITTPIYYPSGNLHIGHAYSTVAGDVIARYKRMQGYDVRYLTGTDEHGQKIQEKAQKAGKTEIEYLDEMIAGIKQLWAKLEISNDDFIRTTEERHKHVVEQVFERLLKQGDIYLGEYEGWYSVPDETYYTESQLVDPQYENGKIIGGKSPDSGHEVELVKEESYFFNISKYTDRLLEFYDQNPDFIQPPSRKNEMINNFIKPGLADWAVSRTSFNWGVHVPSNPKHVVYVWIDALVNYISALGYLSDDESLFNKYWPADIHLMAKEIVRFHSIIWPILLMALDLPLPKKVFAHGWILMKDGKMSKSKGNVVDPNILIDRYGLDATRYYLMRELPFGSDGVFTPEAFVERTNFDLANDLGNLVNRTISMVNKYFDGELPAYQGPLHELDEEMEAMALETVKSYTESMESLQFSVALSTVWKFISRTNKYIDETTPWVLAKDDSQKDMLGNVMAHLVENIRYAAVLLRPFLTHAPKEIFEQLNINNPQFMEFSSLEQYGVLTESIMVTGQPKPIFPRLDSEAEIAYIKESMQPPATEEEKEEIPSKPQIDIKDFDKVEIKAATIINAEHVKKSDKLLKIQVDLDSEQRQIVSGIAKFYTPDDIIGKKVAVVTNLKPAKLMGQKSEGMILSAEKDGVLTLVSLPSAIPNGAVIK
In the case of B3, the Km [5] is reported as 1.7 µM, the kcat [5] is reported as 0.54 s⁻¹ and the kcat/Km [6] is reported as 17000 M⁻¹ s⁻¹. It also gave a Km [7] of 100 µM, a kcat [7] of 10 s⁻¹ and a kcat/Km [8] of 100000 M⁻¹ s⁻¹. The kcat/Km [9] was 320000 M⁻¹ s⁻¹ and the Km [10] was 595 µM.

B4: Methionine--tRNA ligase (Staphylococcus aureus subsp. aureus MW2), Q8NY00 A247E (protein)
chain: B3 chain with W213L, A247E
For B4, the Km [11] was 1.3 µM, the kcat [11] was 0.057 s⁻¹ and the kcat/Km [12] was 50000 M⁻¹ s⁻¹. The Km [13] was 220 µM, the kcat [13] was 11 s⁻¹ and the kcat/Km [14] was 10000 M⁻¹ s⁻¹. It also gave a kcat/Km [15] of 44000 M⁻¹ s⁻¹ and a Km [16] of 1140 µM.
